Source: PubChem BioAssay
Cl transport mod: KCC2 cotransporter modulators, thallium flux, primary screen, cell-based, HEK293 KCC2, FluoZin-2 fluorescence, MLSMR; Solute carrier family 12 member 5 (Homo sapiens), Q9H2X9; 190,000 compounds, 2.2% hits; B-score of Tl+ flux slope (higher = more flux/activation; lower = inhibition) at 10 µM; KCC2 cells, thallium flux FluoZin-2 fluorescence;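 active = thallium flux slope and its plate-corrected score both differing from the plate sample mean at a set confidence after two filtering rounds, in either direction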;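 also: slope of fluorescence scaled to starting intensity during 10 to 20 s after thallium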
AI-2 QS modul: Vibrio harveyi AI-2 quorum sensing modulators, primary screen, JMH597 strain, luminescence/OD600 ratio. 300,000 compounds, 0.4% hits. Vibrio harveyi JMH597 AI-2 luminescence/OD600 ratio, 9 h; active compounds read low; strain lacks LuxN and CqsS sensors; 0 = neutral-control median. activity change, % at 7.5 µM; in the data active = activity change below about -75%, passing the limit was not always enough;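 also: luminescence divided by OD600 gain over 9 h not by final OD600 alone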
KCNQ1 pot: potentiators or activators of KCNQ1 channel, primary screen, cell-based, thallium flux, high-throughput; Potassium voltage-gated channel subfamily KQT member 1 (Homo sapiens), P51787; CHO-K1 KCNQ1, thallium flux FluxOR fluorescence; active compounds read high; B-score at 10 µM; 310,000 compounds, 0.35% hits; AID 2648, 2010;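 active = fluorescence ratio B-score, a plate-corrected score, at least three library SD, with initial intensity B-score within 5 SD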
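Schedule – 37 °C overnight plating, 90-min dark dye load, 20-min compound pretreatment · System – stable KCNQ1 CHO-K1 line · Probe or stimulus – thallium- and potassium-containing depolarizing buffer · Measured by – kinetic FluxOR fluorescence, 10 s baseline plus 110 s post-stimulus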
hERG rescue: hERG rescue from dofetilide block, primary screen, cell-based, CHO-hERG, FluxOR thallium flux, dofetilide IC70. dofetilide IC70 present. activation (rescue from dofetilide block), less the hit threshold, % at 10 µM. 310,000 compounds, 0.51% hits. AID 1511, 2009;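 active = activation above the mean of controls blocked by dofetilide plus 5 SD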;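 also: thallium influx through hERG after potassium depolarization seen as dye fluorescence rise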
Target sequence (Q12809 whole entry, looked up): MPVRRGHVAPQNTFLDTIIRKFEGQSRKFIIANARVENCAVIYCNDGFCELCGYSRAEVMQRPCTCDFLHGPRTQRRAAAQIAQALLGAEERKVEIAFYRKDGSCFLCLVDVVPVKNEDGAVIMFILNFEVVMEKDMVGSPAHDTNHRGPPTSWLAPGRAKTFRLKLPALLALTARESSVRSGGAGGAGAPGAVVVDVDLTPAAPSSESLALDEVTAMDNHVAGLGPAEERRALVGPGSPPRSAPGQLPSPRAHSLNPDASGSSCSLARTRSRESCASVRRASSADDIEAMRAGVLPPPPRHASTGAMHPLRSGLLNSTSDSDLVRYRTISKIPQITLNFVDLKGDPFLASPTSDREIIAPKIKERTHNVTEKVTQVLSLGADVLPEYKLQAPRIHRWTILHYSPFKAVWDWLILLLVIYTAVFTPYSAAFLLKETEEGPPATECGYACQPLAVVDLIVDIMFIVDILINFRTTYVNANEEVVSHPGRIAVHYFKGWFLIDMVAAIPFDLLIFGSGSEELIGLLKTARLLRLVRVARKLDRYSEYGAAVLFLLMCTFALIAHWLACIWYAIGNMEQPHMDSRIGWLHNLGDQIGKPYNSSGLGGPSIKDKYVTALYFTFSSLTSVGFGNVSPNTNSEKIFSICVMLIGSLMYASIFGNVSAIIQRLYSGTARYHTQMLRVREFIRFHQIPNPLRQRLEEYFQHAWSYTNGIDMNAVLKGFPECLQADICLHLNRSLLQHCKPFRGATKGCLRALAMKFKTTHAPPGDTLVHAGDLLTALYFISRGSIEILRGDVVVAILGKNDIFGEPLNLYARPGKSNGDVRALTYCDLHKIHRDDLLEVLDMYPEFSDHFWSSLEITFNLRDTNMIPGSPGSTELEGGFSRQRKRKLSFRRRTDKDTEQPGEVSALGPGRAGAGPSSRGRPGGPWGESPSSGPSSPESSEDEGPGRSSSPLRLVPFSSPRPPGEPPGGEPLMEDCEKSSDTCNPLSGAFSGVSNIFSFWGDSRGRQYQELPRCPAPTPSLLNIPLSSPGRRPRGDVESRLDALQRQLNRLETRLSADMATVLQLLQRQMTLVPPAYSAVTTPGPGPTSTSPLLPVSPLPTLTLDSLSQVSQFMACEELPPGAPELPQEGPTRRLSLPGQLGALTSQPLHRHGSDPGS
KCNQ1 block: inhibitors of human KCNQ1 channel, primary screen, cell-based, thallium flux, high-throughput. Potassium voltage-gated channel subfamily KQT member 1 (Homo sapiens), P51787. CHO-K1 KCNQ1, FluxOR thallium flux fluorescence; active compounds read high. B-score at 10 µM. 310,000 compounds, 1.3% hits. AID 2642, 2010;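 active = compounds whose thallium flux B-score, printed positive for inhibition, exceeds three library SD while starting fluorescence stays within three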;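 also: channel opened by potassium depolarization with thallium stimulus after 20 min compound exposure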
SUMO Mot1 rescue: yeast Mot1-301 growth rescue at high temperature, primary screen, SUMOylation pathway inhibitor project, S. cerevisiae, ATP luminescence, 38.5C | S. cerevisiae Mot1-301 growth rescue; percent above DMSO median, 100 means doubled | growth rescue, % at 18.8 µM | 320,000 compounds, 1% hits | AID 2716, 2010;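 active = every valid replicate shows activation above 250% relative to neutral control wells; inactive = the rest, any valid replicate at or below 250%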
KCNQ1 inh valid: KCNQ1 potassium channel inhibitors, confirmation, cell-based, Tl flux, duplicate; shares compounds with KCNQ1 block; KCNQ1 cell line, FluxOR thallium flux fluorescence; inhibition, % at 10 µM; 1,600 compounds, 93% hits; AID 588353, 2011;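 active = primary screen active, with duplicate mean exceeding buffer control mean plus 3 SD of buffer wells, cut at about 28% in these data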
CHO KCNQ1 ctr: thallium flux effects in parental CHO cells, counter-screen for KCNQ1 inhibitor project, cell-based, Tl flux | shares compounds with KCNQ1 block | parental CHO-K1, FluxOR thallium flux fluorescence ratio; active compounds read low; zero means no signal rise above baseline | fluorescence ratio (Tl flux) at 10 µM | 1,600 compounds, 21% hits | AID 588366, 2011;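 active = mean of duplicate thallium-flux fluorescence ratios in parental host cells more than 5 SD below the buffer control mean, cut at about 0.38 in these data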;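 also: ratio is peak minus minimum fluorescence divided by baseline fluorescence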
KCNQ1 APC inh: KCNQ1 channel inhibitors, confirmation, orthogonal assay, cell-based, automated electrophysiology; 490 compounds, 20% hits; calls only at 10 µM; KCNQ1-CHO cells, automated patch clamp current; shares compounds with KCNQ1 block;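 active = KCNQ1 current drop exceeding 3 SD of negative control wells, seen in both duplicate runs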;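 also: steady state current during a 2 s step from -80 to +40 mV; negative values mean current inhibition and positive values mean potentiation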
KCNQ2 spec: KCNQ2 channel inhibition, selectivity assay for KCNQ1 inhibitor project, cell-based | shares compounds with KCNQ1 block | KCNQ2 cells, FluxOR thallium flux fluorescence | inhibition, % at 10 µM | 1,600 compounds, 71% hits;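 active = mean percent inhibition of the KCNQ2 thallium signal more than 5 SD above the buffer-only control wells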;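 also: KCNQ2 expressed in CHO cells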
KCNQ1-KCNE1 inh: KCNQ1/KCNE1 channel inhibition, selectivity assay for KCNQ1 inhibitor project, CHO-K1 cells, thallium flux, FluxOR; FluxOR thallium flux fluorescence; AID 652147, 2013; 1,600 compounds, 77% hits; shares compounds with KCNQ1 block; inhibition, % at 10 µM;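 active = mean percent inhibition of duplicate wells above the buffer-only control mean plus 3 SD of those controls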
Hits are given with their value. An excerpt weighted towards active compounds, which were near 4.2% of everything screened.

CC1CCc2sc(NC(=O)C3CC(Cl)=CCC3C(=O)O)c(C#N)c2C1 (stereo not given) was read as AI-2 QS modul inactive, KCNQ1 pot inactive, hERG rescue inactive, KCNQ1 block inactive and SUMO Mot1 rescue inactive.
For COc1ccc(NC(=O)CN2CCN(C3c4ccccc4-c4ccccc43)CC2)c(OC)c1 the results were AI-2 QS modul inactive, KCNQ1 pot inactive, hERG rescue inactive, KCNQ1 block 8, SUMO Mot1 rescue inactive, KCNQ1 inh valid 60.0, CHO KCNQ1 ctr inactive, KCNQ2 spec 78.7% and KCNQ1-KCNE1 inh 98.5%.
S=C(NCc1ccc(Cl)cc1Cl)NC1CCCCC1 was read as Cl transport mod inactive, AI-2 QS modul inactive, KCNQ1 pot inactive, hERG rescue inactive, KCNQ1 block 7, SUMO Mot1 rescue 645.3, KCNQ1 inh valid 151.5, CHO KCNQ1 ctr inactive, KCNQ1 APC inh active, KCNQ2 spec 64.7% and KCNQ1-KCNE1 inh inactive.
CC(C(=O)NCC1CCCCC1)N(C)Cc1ccc(Br)cc1 (stereo not given) was read as AI-2 QS modul inactive, KCNQ1 pot inactive, hERG rescue inactive, KCNQ1 block 8, SUMO Mot1 rescue inactive, KCNQ1 inh valid 69.0, CHO KCNQ1 ctr inactive, KCNQ2 spec 92.0% and KCNQ1-KCNE1 inh 66.0%.
`O=C(CSc1nnc(NC(=O)c2ccc(F)cc2F)s1)NC1CC1` gave AI-2 QS modul inactive, KCNQ1 pot inactive, hERG rescue inactive, KCNQ1 block inactive and SUMO Mot1 rescue inactive.
`COc1cc(C(=O)OCCN2CCCCC2)ccc1O` gave AI-2 QS modul inactive, KCNQ1 pot inactive, hERG rescue inactive, KCNQ1 block inactive and SUMO Mot1 rescue inactive.
COCC(=O)Nc1ccc(C(C)C)cc1 was read as Cl transport mod inactive, AI-2 QS modul inactive, KCNQ1 pot inactive, hERG rescue inactive, KCNQ1 block inactive and SUMO Mot1 rescue inactive.
O=C(Nc1ccncc1)Nc1ccc(Cl)cc1 was read as AI-2 QS modul inactive, KCNQ1 pot inactive, hERG rescue inactive, KCNQ1 block 7, SUMO Mot1 rescue inactive, KCNQ1 inh valid 28.0, CHO KCNQ1 ctr inactive, KCNQ2 spec inactive and KCNQ1-KCNE1 inh inactive.
For COc1ccc(C(=O)c2sc3nc(C)cc(-c4cccs4)c3c2N)cc1OC the results were Cl transport mod inactive, AI-2 QS modul inactive, KCNQ1 pot inactive, hERG rescue inactive, KCNQ1 block 7, SUMO Mot1 rescue inactive, KCNQ1 inh valid 199, CHO KCNQ1 ctr 0.2, KCNQ2 spec inactive and KCNQ1-KCNE1 inh inactive.
COc1ccccc1NC(=O)CN1CCN(C2c3ccccc3-c3ccccc32)CC1 was read as AI-2 QS modul inactive, KCNQ1 pot inactive, hERG rescue inactive, KCNQ1 block 7, SUMO Mot1 rescue inactive, KCNQ1 inh valid 107.5, CHO KCNQ1 ctr inactive, KCNQ1 APC inh inactive, KCNQ2 spec 100.0% and KCNQ1-KCNE1 inh 155.0%.
For CCCCn1c(N)c(N(CCOC)C(=O)COC(=O)COc2c(C)cccc2C)c(=O)[nH]c1=O the results were AI-2 QS modul inactive, KCNQ1 pot inactive, hERG rescue inactive, KCNQ1 block inactive and SUMO Mot1 rescue inactive.
For O=C(Nc1ccccc1C(=O)Nc1nnc(C(F)(F)F)s1)c1ccccc1Cl the results were Cl transport mod inactive, AI-2 QS modul inactive, KCNQ1 pot inactive, hERG rescue inactive, KCNQ1 block 6, SUMO Mot1 rescue inactive, KCNQ1 inh valid 66, CHO KCNQ1 ctr inactive, KCNQ2 spec 65% and KCNQ1-KCNE1 inh inactive.
Screening COc1ccc(CCNc2nc(N3CCCCC3)nc(N3CCCCC3)n2)cc1OC returned Cl transport mod inactive, AI-2 QS modul inactive, KCNQ1 pot inactive, hERG rescue inactive, KCNQ1 block 6, SUMO Mot1 rescue inactive, KCNQ1 inh valid 106, CHO KCNQ1 ctr 0.37, KCNQ2 spec 123% and KCNQ1-KCNE1 inh active.
For COc1ccc(-c2cn3c4c(sc3n2)CCCC4)cc1 the results were AI-2 QS modul inactive, KCNQ1 pot inactive, hERG rescue inactive, KCNQ1 block inactive and SUMO Mot1 rescue inactive.
Screening CCC1CCCCN1c1cc(C)nc2cc(-c3cccc(C)c3)nn12 (stereo not given) returned Cl transport mod inactive, AI-2 QS modul inactive, KCNQ1 pot inactive, hERG rescue inactive, KCNQ1 block 8, SUMO Mot1 rescue inactive, KCNQ1 inh valid 112, CHO KCNQ1 ctr inactive, KCNQ1 APC inh inactive, KCNQ2 spec 103% and KCNQ1-KCNE1 inh 83%.
For CCc1ccc(CCC(=O)Nc2ccc(C(=O)O)cc2)o1 the results were AI-2 QS modul inactive, KCNQ1 pot inactive, hERG rescue inactive, KCNQ1 block inactive and SUMO Mot1 rescue inactive.
For COc1ccc(C2CC(=O)c3cnc(N4CCN(Cc5ccccc5)CC4)nc3C2)cc1 (stereo not given) the results were Cl transport mod inactive, AI-2 QS modul inactive, KCNQ1 pot inactive, hERG rescue inactive, KCNQ1 block 6, SUMO Mot1 rescue inactive, KCNQ1 inh valid 68, CHO KCNQ1 ctr inactive, KCNQ2 spec 102% and KCNQ1-KCNE1 inh 105%.
